The nature of the data set: Toxicity liver stage against HepG2, at 10uM. The data set is classed as cell-based. Further details: test concentration 10 uM, cell line HepG2-A16-CD81EGFP. The note with it: human, HepG2-A16-CD81EGFP cells; read-out: INHIBITION
In a few lines: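 Uninfected HepG2-A16-CD81EGFP cells, 3 × 10^3 per well, 1536-well, plated on prespotted compound at 10 μM final, parasite-free screening media added to match infected plates; puromycin 10 μM positive, DMSO 0.5% negative; run in parallel with 48 h PbLuc assay at 37 °C, 5% CO2; viability by CellTiter-Glo luminescence, normalized to controls.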
As for `CCOC(=O)CN1CCC2(CC1)CC(=O)c1ccc3ccccc3c1O2`, the cytotoxicity at 10 µM was 3.33%.

As for `CC(=O)N1CCC(c2[nH]ncc2S(C)(=O)=O)CC1`, the cytotoxicity at 10 µM was determined as 0.752%.

As for `Cc1nc(CN2CCc3ncnc(C4CCOC4)c3CC2)cs1` (stereo unspecified), the cytotoxicity at 10 µM came to 3.05%.

For `CCCc1nc(N2CCCC(CCOC)C2)c2cnn(C)c2n1` (stereo unspecified), the cytotoxicity at 10 µM was 12.1%.

In the case of `Cc1nc(CN2CCCC(N(C)CCOCC(F)(F)F)C2)no1` (stereo unspecified), the cytotoxicity at 10 µM was -4.92%.

In the case of `CS(=O)(=O)c1ccc(C(O)CN2CCC(c3ccn[nH]3)CC2)cc1` (stereo unspecified), the cytotoxicity at 10 µM was -12.1%.

For `c1cncc(CN2CCN3C[C@H](Oc4cncnc4)C[C@H]3C2)c1`, the cytotoxicity at 10 µM is -100%.

Turning to `C(=C\c1ccccc1)/CNCC1CCc2nncn2C1` (stereo unspecified), the cytotoxicity at 10 µM is 16.8%.

`Cc1cccc(N2CCc3ncnc(C4CC4)c3CC2)n1`: the cytotoxicity at 10 µM is -148%.

In the case of `Cc1cc(NC(=O)CCn2nc(C)c3ccccc32)n(C)n1`, the cytotoxicity at 10 µM is 3.4%.

For `c1cncc(COCC2CN(Cc3cccnc3)Cc3ccnn3C2)c1` (stereo unspecified), the cytotoxicity at 10 µM is -136%.

`Cc1csc(C(=O)N2CC(S(=O)(=O)C3CCCCC3)C2)c1`: the cytotoxicity at 10 µM is -2.83%.

For `O=C(c1ccc(Cl)cc1)N1CCn2c(nn(-c3ccc(Cl)cc3)c2=O)C1`, the cytotoxicity at 10 µM was found to be 10.9%.

For the molecule `CC(CC(=O)c1ccco1)NC(=O)c1ccccn1` (stereo unspecified), the cytotoxicity at 10 µM is -5.14%.

With `Cc1nc(C(=O)N2CCCC2c2c(C)nn(C)c2C)ccc1C#N` (stereo unspecified), the cytotoxicity at 10 µM was -6.16%.

On to `O=C(c1cc(Cl)c2c(c1)OCO2)N1CCN(c2ncccn2)CC1`, for which the cytotoxicity at 10 µM was -0.769%.

As to `Cc1nn(C)cc1C1=NS(=O)(=O)N(C)C(C(=O)Nc2ccc(Cl)cc2)=C1`, the cytotoxicity at 10 µM came to 7.9%.

Regarding `CCN1CCCN(c2ccc(-n3ccc(C)n3)nn2)CC1`, the cytotoxicity at 10 µM was -0.553%.

As for `COc1cccc(COCC(=O)N2CCCN(CC(N)=O)CC2)c1`, the cytotoxicity at 10 µM is -7.04%.

Consider `O=C(NCCc1csc(-c2cccnc2)n1)c1cnn2c1CCCC2`, for which the cytotoxicity at 10 µM turned out to be 3.41%.

For the molecule `CC(=O)Nc1nc(C2CCCN(C(=O)CN(C)C)C2)cs1` (stereo unspecified), the cytotoxicity at 10 µM was -43.4%.

In the case of `O=C(NCCCOc1cccnc1)c1cn(Cc2ccccc2F)nn1`, the cytotoxicity at 10 µM was 1.03%.

In the case of `O=C(c1cscn1)N1CCc2ncc(CN3CCOCC3)n2CC1`, the cytotoxicity at 10 µM is -75.6%.

`Cn1c(C2CC2)nc2c1CCN(Cc1nc(Cc3ccccc3)no1)C2`: the cytotoxicity at 10 µM was -6.37%.

`Cc1noc(C)c1CN(C)C(=O)COc1cccc(C#N)c1`: the cytotoxicity at 10 µM was 5.3%.

`CCc1n[nH]c(C2CN(C(=O)c3ccc(Cl)cn3)CCO2)n1` (stereo unspecified): the cytotoxicity at 10 µM is -18.3%.

For `CC(C)c1nnc2n1CCN(C(=O)c1ccc3c(c1)CCC3)C2`, the cytotoxicity at 10 µM was -10.7%.

For `CN(C)Cc1nc2c(o1)CN(C(=O)c1ccncc1F)C2`, the cytotoxicity at 10 µM is -114%.

Consider `COc1ccc(-n2cnnc2CC2CCNCC2)cc1`, for which the cytotoxicity at 10 µM was -5.53%.

Consider `O=C(Cn1nc(Br)nc1Br)N1CCCCC1`, for which the cytotoxicity at 10 µM was -4.38%.

In the case of `CN1CCCN(C(=O)c2nc3c(o2)CN(C(=O)c2cccnc2)C3)CC1`, the cytotoxicity at 10 µM worked out at 2.75%.

Take `Cc1ccc(CN2C[C@H](OCC3CCOCC3)[C@H]3COC[C@H]32)o1`: the cytotoxicity at 10 µM was -4.58%.

Take `c1csc(CCC2CCCCN2Cc2noc(C3CC3)n2)c1` (stereo unspecified): the cytotoxicity at 10 µM came out at 0.562%.

Take `CC(=O)N1CCC2(CCCN2Cc2cnn(C)c2)CC1`: the cytotoxicity at 10 µM is -2.27%.

On to `CC(=O)N1CC[C@H]2OCC[C@@H](C(=O)N3CCCCO3)[C@@H]2C1`, for which the cytotoxicity at 10 µM was -5.1%.

As to `COc1cccc(C(C(=O)O)N2CCSCC2)c1F` (stereo unspecified), the cytotoxicity at 10 µM was -12.9%.

As for `O=C(C1CCOCC1)N1CCO[C@H]2[C@H](Oc3cccnc3)CC[C@@H]21`, the cytotoxicity at 10 µM worked out at 2.03%.

Consider `CCN1CCC(c2nnc(CN3CCCC3)n2C2CC2)CC1`, for which the cytotoxicity at 10 µM is -7.3%.

As for `O=C1CCc2cc(OCCN3CCc4cncnc4C3)ccc2N1`, the cytotoxicity at 10 µM is -7.2%.

`COc1ccc(C2CC(=O)Nc3c2nc2n3CCCC2)cc1O` (stereo unspecified): the cytotoxicity at 10 µM is -2.53%.

Consider `Cc1ccc(C)c(Oc2ccc(CNC(=O)C3CCC(=O)N3)cn2)c1` (stereo unspecified), for which the cytotoxicity at 10 µM turned out to be 5.98%.

As for `CC(C)c1cc(C(=O)N2CCC3(CCc4ccccc4C(=O)N3)C2)no1` (stereo unspecified), the cytotoxicity at 10 µM worked out at 6.83%.

`Cc1ccc(N2CCC(C(O)Cc3ccccc3)CC2)nn1` (stereo unspecified): the cytotoxicity at 10 µM was -3.43%.

With `O=C(C1CC1)N1CCC2(CC1)OCCO2`, the cytotoxicity at 10 µM was 1.75%.

With `Cc1ccc(CNC(=O)CC2C(=O)NCCN2Cc2ccccc2C)s1` (stereo unspecified), the cytotoxicity at 10 µM was -7.98%.

Turning to `Cc1ncc(C(=O)N2CCCC(Cc3nccs3)C2)cn1` (stereo unspecified), the cytotoxicity at 10 µM was -2.03%.

With `c1csc(CN2C[C@H]3CCC[C@@]3(COCC3CCOCC3)C2)n1`, the cytotoxicity at 10 µM is -1.99%.

As for `Cc1ccc(CN2CCOCC2)cc1NCc1ccsc1`, the cytotoxicity at 10 µM is -8.84%.

`CCn1nc(C)c2nc(C)nc(N(C)Cc3ccco3)c21`: the cytotoxicity at 10 µM is 4.23%.

As to `CN(C)C(=O)CN1CCC2(CCN(CC3CC3)CC2)C1=O`, the cytotoxicity at 10 µM was -3.69%.

On to `O=C(NCC1CC1)C1=NOC2(CCN(S(=O)(=O)Cc3ccccc3)C2)C1` (stereo unspecified), for which the cytotoxicity at 10 µM was -2.1%.

In the case of `Cn1cnnc1CNC(=O)Nc1ccc(OC2CCC2)c(F)c1`, the cytotoxicity at 10 µM was 1.03%.

On to `C[C@H]1CN(C(=O)c2cscn2)C[C@@]12CCN(c1ccsc1)C2=O`, for which the cytotoxicity at 10 µM is -80.7%.

As to `CC(C)C(C#N)N1CCN(Cc2nccn2CC(F)(F)F)CC1` (stereo unspecified), the cytotoxicity at 10 µM came out at 0.172%.

In the case of `CC(C)(C)CC(=O)N1CCC(n2cc(C3(O)CCCC3)nn2)CC1`, the cytotoxicity at 10 µM was 8.64%.

In the case of `Cc1nnc2n1CCN(C(C(=O)NC1CC1)c1ccc(F)cc1)C2` (stereo unspecified), the cytotoxicity at 10 µM is -6.6%.

On to `COc1ccc2c(c1)C(NCCc1c(C)noc1C)CCCO2` (stereo unspecified), for which the cytotoxicity at 10 µM is -2.79%.

Regarding `Cc1cccc(N2Cc3c(NC4CCCC4)ncnc3N(C)CC2=O)c1`, the cytotoxicity at 10 µM was 10.3%.

In the case of `Cc1ccc(CN2CCc3c(C(=O)N(C)C)nn(C)c3C2)s1`, the cytotoxicity at 10 µM is -12.4%.

For the molecule `CCc1nc(C)c(C(=O)N2C[C@@H](C(=O)O)[C@H](C3CC3)C2)s1`, the cytotoxicity at 10 µM is 3.41%.

As to `c1ccc(CCN2CCN(C3CCOC4(CCOCC4)C3)CC2)cc1` (stereo unspecified), the cytotoxicity at 10 µM is -3.79%.

Regarding `Cc1cnn(-c2ccc(S(=O)(=O)N(C)CC(C)(CO)CO)cc2F)c1`, the cytotoxicity at 10 µM turned out to be 12.5%.

`CN1CCCN(C(=O)NCCNc2cnccn2)CC1`: the cytotoxicity at 10 µM was -3.4%.

With `O=C(NC1CCN(c2ncccn2)CC1)c1cc2c(cc1O)CCCC2`, the cytotoxicity at 10 µM is 8%.

`CC(NCC1(N(C)C)CCOCC1)c1ccc(S(C)(=O)=O)cc1` (stereo unspecified): the cytotoxicity at 10 µM was -3.27%.

On to `O=C1CCC2(CCCN(c3ncc(F)cn3)CC2)N1Cc1ccccc1` (stereo unspecified), for which the cytotoxicity at 10 µM worked out at 2.87%.

In the case of `COCCCc1nc(-c2ccc(S(=O)(=O)N3CCCC3)cc2)cs1`, the cytotoxicity at 10 µM is -46.3%.

In the case of `CN1CCN(Cc2ccc(-c3ccc(C(N)=O)cc3)nc2)CC1`, the cytotoxicity at 10 µM was 5.58%.

Turning to `CCOCc1ccccc1NC(=O)NCC(C)(O)c1cc(C)oc1C` (stereo unspecified), the cytotoxicity at 10 µM was -1.48%.

For the molecule `CC(C)(C)c1ncc(CNCC2CCCn3ccnc32)s1` (stereo unspecified), the cytotoxicity at 10 µM is -6.76%.

With `CC(O)CN1CCN(C(=O)c2ccc(CN(C)C)cc2)CC1` (stereo unspecified), the cytotoxicity at 10 µM is -8.09%.

On to `COCCCN1CC2(CCCCN2C(=O)COC)CC1=O` (stereo unspecified), for which the cytotoxicity at 10 µM was determined as 2.5%.

As to `C[C@@H]1CN(Cc2cccnc2)C[C@]1(C)O`, the cytotoxicity at 10 µM is -6.1%.

In the case of `Cc1ccc(C(N)=O)c(N2C[C@H]3OC(=O)N(C4CCCC4)[C@H]3C2)n1`, the cytotoxicity at 10 µM worked out at 5.54%.

Regarding `Cc1ccc(CNC(=O)C2c3c(ncn3C(C)C)CCN2S(C)(=O)=O)o1` (stereo unspecified), the cytotoxicity at 10 µM was -13.7%.

For `CCC1CN(C(=O)c2cc(C(C)=O)c(C)[nH]c2=O)CCN1C(C)C` (stereo unspecified), the cytotoxicity at 10 µM was found to be 6.03%.

For `CCN(CC)C(=O)Cn1ccc2cc(NC(=O)NC3CC3)ccc21`, the cytotoxicity at 10 µM was -9.01%.

On to `COC[C@@H]1CCC[C@]12CN(CCc1ccccc1)CCO2`, for which the cytotoxicity at 10 µM is 0.312%.

Take `NCCc1nc(N(Cc2cncs2)C2CC2)c2ccccc2n1`: the cytotoxicity at 10 µM was -7.15%.

For `CCC(=O)NCCCn1c(-c2cccnc2C)cc2cccnc21`, the cytotoxicity at 10 µM was determined as 3.84%.

Take `Cc1ccccc1OCCCC(=O)N1CCCC(n2cncn2)C1` (stereo unspecified): the cytotoxicity at 10 µM was -4.36%.

Turning to `O=C(Nc1nccs1)C1CCCN1Cc1ccccn1` (stereo unspecified), the cytotoxicity at 10 µM was -20%.

For `COc1ccccc1C1(CNCc2cccc(C#N)c2)CCOCC1`, the cytotoxicity at 10 µM was determined as 6.37%.

Take `CCCN(CC(F)(F)F)C(=O)c1cc(F)cc2[nH]cnc12`: the cytotoxicity at 10 µM is 3.19%.

On to `Cc1nc(CN2CCC(CNC(=O)Nc3ccccc3)CC2)oc1C`, for which the cytotoxicity at 10 µM was 3.54%.

`CC(=O)N1CCCC(c2ccnc(Nc3cnccn3)c2)C1` (stereo unspecified): the cytotoxicity at 10 µM is 9.37%.

`CC(C)NC(=O)N1CC[C@@H](N(C)C)[C@@H]1Cc1ccccc1`: the cytotoxicity at 10 µM came out at 9.82%.

With `O=C(Cc1nc(-c2ccncc2)n[nH]1)N1CCOCC1`, the cytotoxicity at 10 µM was -0.749%.

`COCCOc1ccnc(-c2noc([C@@H]3CCCN3C3CCC3)n2)c1`: the cytotoxicity at 10 µM is -8.46%.

Turning to `Cc1noc(C)c1C(=O)N1CCC2(CC1)c1nc[nH]c1CCN2C`, the cytotoxicity at 10 µM was determined as 7.9%.

In the case of `COc1cccc(CN2CCC3(COCc4cnc(N(C)C)nc43)C2)c1` (stereo unspecified), the cytotoxicity at 10 µM came out at 11.2%.

Consider `Cc1cc(O)nc(C2CN(CCC(F)(F)F)CCO2)n1` (stereo unspecified), for which the cytotoxicity at 10 µM was -27.4%.

Take `CC(=O)N1CCC(c2noc(C3CCC(=O)N3)n2)CC1` (stereo unspecified): the cytotoxicity at 10 µM is 1.64%.

With `CN1CC[C@]2(CN(CC3CCOC3)C[C@H]2c2ccccc2)C1=O` (stereo partly specified), the cytotoxicity at 10 µM was 0.619%.

Take `O=C(NCC1COCc2c(-c3cccnc3)nnn2C1)c1cccs1` (stereo unspecified): the cytotoxicity at 10 µM was determined as 2.93%.

In the case of `CC(C)Cc1cc(C(=O)N2CCC(N3CCCC3)CC2)cc(O)n1`, the cytotoxicity at 10 µM came to 4.64%.

For the origin of these results see ChEMBL document CHEMBL4513216, “Probing the Open Global Health Chemical Diversity Library for Multistage-Active Starting Points for Next-Generation Antimalarials” (ACS Infect Dis, 2020).
